# Assay results taken from ChEMBL document CHEMBL1921722, “In vitro and in vivo evaluation of select kahalalide F analogs with antitumor and antifungal activities” (Bioorg Med Chem, 2011).
# The source made the active and inactive calls.
# What was measured:
# SK-OV-3 [1] = assay: Cytotoxicity against human SKOV3 cells assessed as cell growth at 80 nM by sulforhodamine B assay relative to control; format: functional; conditions: read-out: Activity
# MDA-MB-435 = assay: Cytotoxicity against human MDA-MB-435 cells by sulforhodamine B assay; format: functional
# How it was run: (§1)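 NCI Developmental Therapeutics Program 60-cell-line human tumor panel screen, run at NCI. A single-concentration pre-screen was followed by a five-concentration dose-response in 10-fold steps. GI50 is the concentration that reduces growth of treated cells to half that of untreated control cells. TGI is the concentration that completely halts growth.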
# COLO 205 = assay: Cytotoxicity against human COLO205 cells assessed as cell growth at 8 uM by sulforhodamine B assay relative to control; format: functional; conditions: read-out: Activity
# How it was run: (§2)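 Run at NCI in the DTP 60-cell-line human tumor panel by standard procedure. Compounds were first screened at a single concentration, then tested at five tenfold-spaced concentrations. GI50 is the concentration reducing treated-cell growth to half that of untreated controls; TGI is the concentration completely halting growth.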
# NCI/ADR-RES = assay: Cytotoxicity against human NCI/ADR-RES cells assessed as cell growth at 80 nM by sulforhodamine B assay relative to control; format: functional; conditions: read-out: Activity
# SK-MEL-2 = assay: Cytotoxicity against human SK-MEL-2 cells assessed as cell growth at 8 uM by sulforhodamine B assay relative to control; format: functional; conditions: read-out: Activity
# Malme-3M [2] = assay: Cytotoxicity against human MALME-3M cells assessed as cell growth at 80 uM by sulforhodamine B assay relative to control; format: functional; conditions: read-out: Activity
# OVCAR-8 [3] = assay: Cytotoxicity against human OVCAR8 cells assessed as cell growth at 8 nM by sulforhodamine B assay relative to control; format: functional; conditions: read-out: Activity
# SK-OV-3 [4] = assay: Cytotoxicity against human SKOV3 cells assessed as cell growth at 8 nM by sulforhodamine B assay relative to control; format: functional; conditions: read-out: Activity
# SF-539 = assay: Cytotoxicity against human SF539 cells assessed as cell growth at 8 uM by sulforhodamine B assay relative to control; format: functional; conditions: read-out: Activity
# DU-145 = assay: Cytotoxicity against human DU145 cells assessed as cell growth at 80 nM by sulforhodamine B assay relative to control; format: functional; conditions: read-out: Activity
# SR = assay: Cytotoxicity against human SR cells by sulforhodamine B assay; format: functional; how it was run: as §1
# TK-10 [5] = assay: Cytotoxicity against human TK10 cells assessed as cell growth at 8 uM by sulforhodamine B assay relative to control; format: functional; conditions: read-out: Activity
# TK-10 [6] = assay: Cytotoxicity against human TK10 cells assessed as cell growth at 800 nM by sulforhodamine B assay relative to control; format: functional; conditions: read-out: Activity
# OVCAR-5 [7] = assay: Cytotoxicity against human OVCAR5 cells assessed as cell growth at 80 nM by sulforhodamine B assay relative to control; format: functional; conditions: read-out: Activity
# Malme-3M [8] = assay: Cytotoxicity against human MALME-3M cells assessed as cell growth at 800 nM by sulforhodamine B assay relative to control; format: functional; conditions: read-out: Activity
# U-251 = assay: Cytotoxicity against human U251 cells by sulforhodamine B assay; format: functional; how it was run: as §1
# OVCAR-3 = assay: Cytotoxicity against human OVCAR3 cells by sulforhodamine B assay; format: functional; how it was run: as §1
# HT-29 = assay: Cytotoxicity against human HT-29 cells assessed as cell growth at 800 nM by sulforhodamine B assay relative to control; format: functional; conditions: read-out: Activity
# A549 = assay: Cytotoxicity against human A549 cells assessed as cell growth at 80 uM by sulforhodamine B assay relative to control; format: functional; conditions: read-out: Activity; how it was run: as §2
# ACHN = assay: Cytotoxicity against human ACHN cells assessed as cell growth at 800 nM by sulforhodamine B assay relative to control; format: functional; conditions: read-out: Activity; how it was run: as §2
# SW-620 = assay: Antitumor activity against human SW620 cells xenografted in mouse assessed as tumor cell killing at 4.7 mg/kg, ip qd for 4 days by MTT assay; format: functional, organism-based; set-up: dose 4.7 mg/kg
# How it was run: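 Hollow-fiber assay in mice. Tumor lines were grown in RPMI-1640 with 10% FBS and 2 mM glutamine. Cells at 2 × 10^6 cells/ml were loaded into 1 mm PVDF fibers (500,000 Da cutoff), heat-sealed at 2 cm and held 24–48 h at 37 °C, 5% CO2 before implantation. Compound was given IP. Fibers were collected the day after the fourth treatment for MTT (OD 540 nm, group means). A ≥50% cut in percent net growth versus vehicle counted as positive.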
# UACC-257 = assay: Cytotoxicity against human UACC257 cells assessed as cell growth at 8 nM by sulforhodamine B assay relative to control; format: functional; conditions: read-out: Activity
# NCI-H460 = assay: Cytotoxicity against human NCI-H460 cells assessed as cell growth at 8 uM by sulforhodamine B assay relative to control; format: functional; conditions: read-out: Activity
# PC-3 = assay: Cytotoxicity against human PC3 cells assessed as cell growth at 80 uM by sulforhodamine B assay relative to control; format: functional; conditions: read-out: Activity
# 786-0 = assay: Cytotoxicity against human 786-0 cells assessed as cell growth at 8 nM by sulforhodamine B assay relative to control; format: functional; conditions: read-out: Activity; how it was run: as §2
# EKVX = assay: Cytotoxicity against human EKVX cells assessed as cell growth at 80 uM by sulforhodamine B assay relative to control; format: functional; conditions: read-out: Activity
# A498 = assay: Cytotoxicity against human A498 cells assessed as cell growth at 800 nM by sulforhodamine B assay relative to control; format: functional; conditions: read-out: Activity; how it was run: as §2
# OVCAR-5 [9] = assay: Cytotoxicity against human OVCAR5 cells assessed as cell growth at 80 uM by sulforhodamine B assay relative to control; format: functional; conditions: read-out: Activity
# [10] = Acute toxicity in ip dosed athymic nude mouse assessed as mortality after 24 days; format: organism-based; conditions: in vivo
# How it was run: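 Female athymic nude mice, non-tumored; single IP injection, one mouse per dose level, 400, 200 and 100 mg/kg first, then 50, 25 and 12.5 mg/kg. Dose volume 0.1 ml/10 g body weight. Body weight and survival monitored; animals sacrificed on >20% weight loss or other significant toxicity.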
# HOP-62 = assay: Cytotoxicity against human HOP62 cells assessed as cell growth at 8 nM by sulforhodamine B assay relative to control; format: functional; conditions: read-out: Activity
# SNB-19 = assay: Cytotoxicity against human SNB19 cells by sulforhodamine B assay; format: functional; how it was run: as §1
# UACC-62 = assay: Cytotoxicity against human UACC62 cells assessed as cell growth at 8 nM by sulforhodamine B assay relative to control; format: functional; conditions: read-out: Activity
# OVCAR-8 [11] = assay: Cytotoxicity against human OVCAR8 cells assessed as cell growth at 8 uM by sulforhodamine B assay relative to control; format: functional; conditions: read-out: Activity
# SK-OV-3 [12] = assay: Cytotoxicity against human SKOV3 cells assessed as cell growth at 800 nM by sulforhodamine B assay relative to control; format: functional; conditions: read-out: Activity
# Hs-578T = assay: Cytotoxicity against human Hs578T cells by sulforhodamine B assay; format: functional; how it was run: as §1
# RXF 393 = assay: Cytotoxicity against human RXF393 cells assessed as cell growth at 8 uM by sulforhodamine B assay relative to control; format: functional; conditions: read-out: Activity
# NCI-H522 = assay: Cytotoxicity against human NCI-H522 cells assessed as cell growth at 8 nM by sulforhodamine B assay relative to control; format: functional; conditions: read-out: Activity
compound,measurement,setting,value
C/C=C1\NC(=O)[C@H](Cc2ccccc2)NC(=O)[C@@H](C(C)C)NC(=O)[C@@H]([C@@H](C)CC)NC(=O)[C@H](NC(=O)[C@H](NC(=O)[C@H](CCCNCc2ccc(N3CCOCC3)cc2)NC(=O)[C@H]2CCCN2C(=O)[C@H](NC(=O)[C@@H](NC(=O)[C@@H](NC(=O)[C@H](NC(=O)CCCC(C)C)C(C)C)[C@@H](C)O)C(C)C)C(C)C)[C@@H](C)CC)[C@@H](C)OC(=O)[C@H](C(C)C)NC1=O,growth at 0.08 µM,SK-OV-3 [1],101%
same,GI50,MDA-MB-435,1290 nM
same,TGI,MDA-MB-435; read-out: pTGI (converted),2450 nM
same,growth at 8 µM,COLO 205,-73%
same,growth at 0.08 µM,NCI/ADR-RES,82%
same,growth at 8 µM,SK-MEL-2,-74%
same,growth at 80 µM,Malme-3M [2],-23%
same,growth at 0.008 µM,OVCAR-8 [3],99%
same,growth at 0.008 µM,SK-OV-3 [4],107%
same,growth at 8 µM,SF-539,-89%
same,growth at 0.08 µM,DU-145,89%
same,GI50,SR,3.02 µM
same,LC50,SR,> 75.9 µM
same,TGI,SR; read-out: pTGI (converted),36.3 µM
same,growth at 8 µM,TK-10 [5],-77%
same,growth at 0.8 µM,TK-10 [6],104%
same,growth at 0.08 µM,OVCAR-5 [7],93%
same,growth at 0.8 µM,Malme-3M [8],117%
same,GI50,U-251,1000 nM
same,LC50,U-251,3.89 µM
same,TGI,U-251; read-out: pTGI (converted),2000 nM
same,GI50,OVCAR-3,617 nM
same,TGI,OVCAR-3; read-out: pTGI (converted),1860 nM
same,growth at 0.8 µM,HT-29,3%
same,growth at 80 µM,A549,4%
same,growth at 0.8 µM,ACHN,90%
same,Activity,SW-620,inactive
same,growth at 0.008 µM,UACC-257,101%
same,growth at 8 µM,NCI-H460,-24%
same,growth at 80 µM,PC-3,-67%
same,growth at 0.008 µM,786-0,103%
same,growth at 80 µM,EKVX,-46%
same,growth at 0.8 µM,A498,100%
same,growth at 80 µM,OVCAR-5 [9],-47%
same,MTD at 576 h,[10],12.5 mg/kg
same,growth at 0.008 µM,HOP-62,104%
same,GI50,SNB-19,1350 nM
same,TGI,SNB-19; read-out: pTGI (converted),2750 nM
same,growth at 0.008 µM,UACC-62,102%
same,growth at 8 µM,OVCAR-8 [11],-34%
same,growth at 0.8 µM,SK-OV-3 [12],-35%
same,LC50,Hs-578T,> 75.9 µM
same,GI50,Hs-578T; read-out: GI50,453 nM
same,TGI,Hs-578T; read-out: TGI,444 nM
same,GI50,Hs-578T; read-out: pGI50 (converted),457 nM
same,TGI,Hs-578T; read-out: pTGI (converted),2040 nM
same,growth at 8 µM,RXF 393,-47%
same,growth at 0.008 µM,NCI-H522,99%
